Experimental data pooled from the literature.
CDK5: Cyclin-dependent kinase 5 (CDK5, Homo sapiens, UniProt Q00535)
CDK5 with p25: Cyclin-dependent kinase 5, with p25 (CDK5, Homo sapiens, UniProt Q00535)
CDK5 with p35: Cyclin-dependent kinase 5, with p35 (CDK5, Homo sapiens, UniProt Q00535)

With `N#Cc1ccc(Nc2ccc3[nH]c(=O)[nH]c3c2)c(Cl)c1` the remaining binding was 100% (CDK5; cell-free assay, competition with immobilised ligand; 1 µM).
For `N#CCCc1ccc2c(c1)-c1[nH]c3ccc([N+](=O)[O-])cc3c1CC(=O)N2`, the remaining signal was 5.79% (CDK5 with p25; cell-free assay; 0.5 µM).
`NS(=O)(=O)c1cc(NC(=O)Cc2ccccc2)ccc1Oc1cccc(Cl)c1` has a remaining binding of 61% (CDK5; cell-free assay, competition with immobilised ligand; 1 µM).
For `N[C@H]1CCN(c2nccc(-c3cnn4ncccc34)n2)C1`, the remaining binding was 100% (CDK5; binding; 1 µM).
`CS(=O)(=O)N1CCCC(NC(=O)[C@H](CCC2CCCCC2)NC(=O)c2ccc(CNC(=O)c3cnc4ccccn34)cc2)C1` (stereo partly drawn) has a remaining binding of 100% (CDK5; cell-free assay, competition with immobilised ligand; 0.1 µM).
`Cc1ccc(C(=O)NCc2ccsc2)cc1C#Cc1cn(C(C)C)c2ncnc(N)c12` has an activity vs control of 96% (CDK5 with p35; enzyme activity, inhibitor; 1 µM).
`O=C1NC(=O)c2cc(Nc3ccc(F)cc3)c(Nc3ccc(F)cc3)cc21` gave a remaining signal of 85.9% (CDK5 with p25; cell-free assay; 0.5 µM).
For `Cc1cc(NC(=O)c2cccc3cc(-c4cccc5[nH]nc(N)c45)ccc23)ccc1F`, the activity vs control was 94% (CDK5 with p25; enzyme activity, inhibitor; 0.1 µM).
`Cc1ccc(NC(=O)c2ccc(C)c(C(F)(F)F)c2)cc1C#Cc1nn(C2CCC(O)CC2)c2ncnc(N)c12` (stereo not drawn) gave a remaining signal of 87% (CDK5 with p25; cell-free assay; 10 µM).
The remaining binding of `CC(C)CC(=O)N1CCc2nc(-c3ccc(Br)cc3)nc(N(C)Cc3ccccc3)c2C1` is reported as 100% (CDK5; cell-free assay, competition with immobilised ligand; 0.1 µM).
For `O=C1Nc2ccc(Cl)cc2C1=Cc1cc(Cl)c(O)c(Cl)c1`, the remaining signal was 82.6% (CDK5 with p25; cell-free assay; 0.5 µM).
For `CC(C)c1ccc(NC(=O)c2cccs2)c(-c2nc3ccccc3[nH]c2=O)c1`, the activity vs control was 103% (CDK5 with p35; enzyme activity, inhibitor; 1 µM).
For `CC[C@H](C)[C@H](NC(=O)[C@H](CCC(N)=O)NC(=O)[C@H](CC(C)C)NC(=O)[C@H](CCSC)NC(=O)[C@H](CCCCN)NC(=O)[C@H](CO)NC(=O)[C@H](CO)NC(=O)[C@H](CCSC)NC(=O)[C@H](CC(C)C)NC(=O)[C@H](CC(N)=O)NC(=O)[C@@H](NC(=O)[C@@H](NC(=O)[C@H](CO)NC(=O)[C@H](CC(C)C)NC(=O)[C@H](CS)NC(=O)[C@H](CCCNC(=N)N)NC(=O)[C@H](CC(=O)O)NC(=O)[C@H](Cc1c[nH]c2ccccc12)NC(=O)[C@H](Cc1ccccc1)NC(=O)[C@H](C)NC(=O)[C@H](CCC(=O)O)NC(=O)[C@@H](N)CCCCN)C(C)C)[C@@H](C)CC)C(=O)N[C@@H](CC(N)=O)C(=O)N[C@@H](C)C(=O)O`, the remaining activity was 87% (CDK5 with p25; enzyme activity, inhibitor, radiometric; 10 µM, 20 min).
`O=C1NC(c2ccccn2)Sc2ccccc21` (stereo not drawn) has a remaining binding of 86% (CDK5; cell-free assay, competition with immobilised ligand; 1 µM).
The remaining signal of `Oc1ccc(-c2nc(-c3ccncc3)c(-c3ccc(F)cc3)[nH]2)cc1` is reported as 96% (CDK5 with p25; cell-free assay; 0.5 µM).
With `Cc1c(NC(=O)c2cc(C(N)=O)nc3cc(F)ccc23)c(C(F)(F)F)nn1Cc1ccc(C#N)cc1` the remaining binding was 100% (CDK5; cell-free assay, competition with immobilised ligand; 1 µM).
`Nc1nc(Nc2ccc(S(N)(=O)=O)cc2)nn1C(=O)c1c(F)cccc1F` has a remaining signal of 2.54% (CDK5 with p25; cell-free assay; 0.5 µM).
`CCCOc1ccc(OC)c(F)c1C(=O)c1ccc(C(=O)N[C@@H]2CNC[C@H]2NC(=O)c2ccc3[nH]ncc3c2)cc1` has a remaining activity of 1% (CDK5 with p25; enzyme activity, inhibitor; 10 µM).
